Source: ChEMBL document CHEMBL1140863, “Synthesis and evaluation of novel chloropyridazine derivatives as potent human rhinovirus (HRV) capsid-binding inhibitors” (Bioorg Med Chem, 2009)
≈ marks a conversion by molar mass, not a printed value.

Key:
[1] = Selectivity index, ratio of CC50 for human KB cells to EC50 for HRV2 by visual assay
Procedure, shortened: (§1)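 Cell-culture cytopathic-effect (CPE) assays against HRV-2 and HRV-14. Antiviral EC50 and cytotoxic CC50 were each taken in µg/ml, with inhibition read either visually or by neutral red uptake. SI = CC50/EC50 for each read-out. Where viral CPE could not be told apart from drug cytotoxicity, this was flagged in a footnote.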

[2] = Cytotoxicity against human KB cells by visual assay; format: cell-based
Procedure, shortened: (§2)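 Cell-culture cytopathic-effect assays run in parallel on strains HRV-2 and HRV-14, each read both visually and by neutral red uptake. Antiviral EC50 and cytotoxic CC50 are expressed in µg/ml.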

rhinovirus B14 [3] = test: Antiviral activity against HRV14 in human KB cells assessed as cytopathic effect by neutral red uptake assay; format: functional, organism-based; conditions: Rhinovirus B; procedure, shortened: as §2
rhinovirus A2 [4] = test: Antiviral activity against HRV2 in human KB cells assessed as cytopathic effect by neutral red uptake assay; format: functional, organism-based; conditions: Rhinovirus A; procedure, shortened: as §2
rhinovirus B14 [5] = test: Antiviral activity against HRV14 in human KB cells assessed as cytopathic effect by visual assay; format: functional, organism-based; conditions: Rhinovirus B; procedure, shortened: as §2
[6] = Selectivity index, ratio of CC50 for human KB cells to EC50 for HRV14 by visual assay; procedure, shortened: as §1
[7] = Cytotoxicity against human KB cells by neutral red uptake assay; format: cell-based; procedure, shortened: as §2
[8] = Selectivity index, ratio of CC50 for human KB cells to EC50 for HRV14 by neutral red uptake assay; procedure, shortened: as §1
rhinovirus A2 [9] = test: Antiviral activity against HRV2 in human KB cells assessed as cytopathic effect by visual assay; format: functional, organism-based; conditions: Rhinovirus A; procedure, shortened: as §2
[10] = Selectivity index, ratio of CC50 for human KB cells to EC50 for HRV2 by neutral red uptake assay; procedure, shortened: as §1

CCCCc1ccc(OCCN2CCN(c3cc(Cl)nnc3Cl)CC2)cc1
Ratio CC50/EC50 [1]: 1.8 | CC50 [2]: 10 µg/mL (≈ 24.4 µM) | EC50 (rhinovirus B14 [3]): 0.55 µg/mL (≈ 1.34 µM) | EC50 (rhinovirus A2 [4]): > 1.9 µg/mL | EC50 (rhinovirus B14 [5]): 0.15 µg/mL (≈ 0.366 µM) | Ratio CC50/EC50 [6]: 120 | CC50 [7]: 1.9 µg/mL (≈ 4.64 µM) | Ratio CC50/EC50 [8]: 3.5 | EC50 (rhinovirus A2 [9]): 5.7 µg/mL (≈ 13.9 µM)

COC(=O)c1ccc(OCCC2CCN(c3cc(Cl)nnc3Cl)CC2)cc1
Ratio CC50/EC50 [1]: 97 | CC50 [2]: 30 µg/mL (≈ 73.1 µM) | EC50 (rhinovirus B14 [3]): > 4.7 µg/mL | EC50 (rhinovirus A2 [4]): 0.1 µg/mL (≈ 0.244 µM) | EC50 (rhinovirus B14 [5]): 7.1 µg/mL (≈ 17.3 µM) | Ratio CC50/EC50 [6]: 8 | Ratio CC50/EC50 [10]: 58 | CC50 [7]: 4.7 µg/mL (≈ 11.5 µM) | EC50 (rhinovirus A2 [9]): 0.31 µg/mL (≈ 0.756 µM)

CCOc1ccc(OCCN2CCN(c3cc(Cl)nnc3Cl)CC2)cc1
CC50 [2]: 35 µg/mL (≈ 88.1 µM) | EC50 (rhinovirus B14 [3]): < 0.032 µg/mL | EC50 (rhinovirus A2 [4]): > 12 µg/mL | EC50 (rhinovirus B14 [5]): 0.036 µg/mL (≈ 0.0906 µM) | Ratio CC50/EC50 [6]: 972 | CC50 [7]: 12 µg/mL (≈ 30.2 µM) | Ratio CC50/EC50 [8]: >370 | EC50 (rhinovirus A2 [9]): > 35 µg/mL

O=Cc1ccc(OCCN2CCN(c3cc(Cl)nnc3Cl)CC2)cc1
CC50 [2]: 56 µg/mL (≈ 147 µM) | EC50 (rhinovirus B14 [3]): > 43 µg/mL | EC50 (rhinovirus A2 [4]): 46 µg/mL (≈ 121 µM) | EC50 (rhinovirus B14 [5]): 43 µg/mL (≈ 113 µM) | Ratio CC50/EC50 [6]: >2 | Ratio CC50/EC50 [10]: 1.1 | CC50 [7]: 43 µg/mL (≈ 113 µM) | EC50 (rhinovirus A2 [9]): > 56 µg/mL

Clc1cc(N2CCN(CCOc3ccc(-n4cnnc4)cc3)CC2)c(Cl)nn1
CC50 [2]: 35 µg/mL (≈ 83.3 µM) | EC50 (rhinovirus B14 [3]): 15 µg/mL (≈ 35.7 µM) | EC50 (rhinovirus A2 [4]): > 42 µg/mL | EC50 (rhinovirus B14 [5]): 12 µg/mL (≈ 28.6 µM) | Ratio CC50/EC50 [6]: 3 | CC50 [7]: 39 µg/mL (≈ 92.8 µM) | Ratio CC50/EC50 [8]: 2.5 | EC50 (rhinovirus A2 [9]): > 100 µg/mL

CCOC(=O)c1ccc(OCCC2CCN(c3ccnnc3Cl)CC2)nc1
Ratio CC50/EC50 [1]: >3125 | CC50 [2]: > 100 µg/mL | EC50 (rhinovirus B14 [3]): < 0.032 µg/mL | EC50 (rhinovirus A2 [4]): < 0.032 µg/mL | EC50 (rhinovirus B14 [5]): < 0.032 µg/mL | Ratio CC50/EC50 [6]: >3125 | Ratio CC50/EC50 [10]: >3125 | CC50 [7]: > 100 µg/mL | Ratio CC50/EC50 [8]: >3125 | EC50 (rhinovirus A2 [9]): < 0.032 µg/mL

CCOC(=O)c1ccc(OCCC2CCN(c3ccc(C)nn3)CC2)cc1 [PIRODAVIR]
Ratio CC50/EC50 [1]: >3125 | CC50 [2]: > 10 µg/mL | EC50 (rhinovirus B14 [3]): 0.01 µg/mL (≈ 0.0271 µM) | EC50 (rhinovirus A2 [4]): < 0.0032 µg/mL | EC50 (rhinovirus B14 [5]): 0.081 µg/mL (≈ 0.219 µM) | Ratio CC50/EC50 [6]: >123 | Ratio CC50/EC50 [10]: >3125 | CC50 [7]: > 10 µg/mL | Ratio CC50/EC50 [8]: >1000 | EC50 (rhinovirus A2 [9]): < 0.0032 µg/mL
